Common to all, as to assay: Cell-based UBIAD1 functional assay
Experiment [1] concerns the target T1, UBIAD1 G177E (Homo sapiens, UniProt Q9Y5Z9, G177E).
T1 sequence (Q9Y5Z9 1-338 G177E): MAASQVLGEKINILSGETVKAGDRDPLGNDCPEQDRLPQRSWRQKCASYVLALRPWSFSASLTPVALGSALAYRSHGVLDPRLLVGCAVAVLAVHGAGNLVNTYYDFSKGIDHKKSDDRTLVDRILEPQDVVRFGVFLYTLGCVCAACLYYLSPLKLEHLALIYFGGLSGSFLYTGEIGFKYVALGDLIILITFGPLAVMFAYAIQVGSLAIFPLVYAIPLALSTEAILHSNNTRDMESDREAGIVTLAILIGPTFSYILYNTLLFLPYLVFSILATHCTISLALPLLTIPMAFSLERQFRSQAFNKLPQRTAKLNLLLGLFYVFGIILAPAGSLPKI
The method, boiled down: (§1)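 Wild-type or mutant human UBIAD1 in pCI-neo was transiently transfected into Ubiad1-knockout FIXgla-PC/HEK293 cells (DMEM/F12, 10% FBS). […] After 24 h, carboxylated FIXgla-PC in the medium was measured by ELISA. Activity was normalized to wild type (100%), and EC50 came from a curve fit. Mean ± SD, n=3 independent experiments.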

For experiment [2], the target named is T2, UBIAD1 D240A (Homo sapiens, UniProt Q9Y5Z9, D240A).
T2 sequence (Q9Y5Z9 1-338 D240A): T1 sequence (Q9Y5Z9 1-338 G177E) with E177G, D240A
In a few lines:
as §1

Experiment [3] has as its target T3, UBIAD1 N102S (Homo sapiens, UniProt Q9Y5Z9, N102S).
T3 sequence (Q9Y5Z9 1-338 N102S): T1 sequence (Q9Y5Z9 1-338 G177E) with N102S, E177G
In a few lines: as §1

The target of experiment [4] is T4, UBIAD1 L67Q (Homo sapiens, UniProt Q9Y5Z9, L67Q).
T4 sequence (Q9Y5Z9 1-338 L67Q): T1 sequence (Q9Y5Z9 1-338 G177E) with L67Q, E177G
In a few lines:
as §1

For experiment [5], the target named is T5, UBIAD1 G177R (Homo sapiens, UniProt Q9Y5Z9, G177R).
T5 sequence (Q9Y5Z9 1-338 G177R): T1 sequence (Q9Y5Z9 1-338 G177E) with E177R
In a few lines: as §1

In experiment [6] the target is T6, UBIAD1 D240N (Homo sapiens, UniProt Q9Y5Z9, D240N).
T6 sequence (Q9Y5Z9 1-338 D240N): T1 sequence (Q9Y5Z9 1-338 G177E) with E177G, D240N
The method, boiled down: as §1

Experiment [7] concerns the target T7, UBIAD1 D112N (Homo sapiens, UniProt Q9Y5Z9, D112N).
T7 sequence (Q9Y5Z9 1-338 D112N): T1 sequence (Q9Y5Z9 1-338 G177E) with D112N, E177G
In a few lines: as §1

Experimental findings from publication PMC9064899 (The FEBS journal, 2021) are described below.

Each structure is given as a SMILES string. Changes are numbered by the printed parent chain.

As a reminder, the EC50 is the concentration at which the effect is half-maximal. A high value points to a less potent agent. With `CC1=CC(=O)c2ccccc2C1=O` [vitamin K3, menadione], the EC50 turned out to be 3.7 ± 0.5 nM in experiment [1]; 64 ± 10.5 nM in experiment [2]; 3.9 ± 0.3 nM in experiment [3]; 3.8 ± 0.8 nM in experiment [4]; 3 ± 0.3 nM in experiment [5]; 11.2 ± 1.5 nM in experiment [6]. Besides, the EC50 in experiment [7] is 6.4 ± 0.6 nM. Moreover, the “Vitamin K-dependent carboxylation Activity ± SD” value in experiment [1] (G177E, 1 μM vitamin K3) was 117.1 ± 4.5%; in experiment [2] (D240A, 1 μM vitamin K3), 85.6 ± 1.4%; in experiment [3] (N102S, 1 μM vitamin K3), 98.2 ± 3%; in experiment [4] (L67Q, 1 μM vitamin K3), 40.7 ± 2%; in experiment [5] (G177R, 1 μM vitamin K3) it was 119.8 ± 1.2%; in experiment [6] (D240N, 1 μM vitamin K3), 107.8 ± 2.5%. Besides, the “Vitamin K-dependent carboxylation Activity ± SD” value in experiment [7] (D112N, 1 μM vitamin K3) is listed as 109.6 ± 5.2%.
